Assay results collected from several papers.
Values after ≈ are worked out from the molar mass of the structure shown.
Read-out: microbial growth

CCCCCCCCCCCN1CCN(CC(O)(Cn2cncn2)c2ccc(F)cc2F)CC1 (centres unmarked) — MIC (Lodderomyces parapsilosis; broth dilution; ATCC22019; 48 h): 0.24 mg/L (≈ 0.502 µM)
C[C@@H]1[C@H](O)[C@@H](C)/C=C/C=C/C=C/C=C/C=C/C=C/C=C/[C@H](O[C@@H]2O[C@H](C)[C@@H](O)[C@H](N)[C@@H]2O)C[C@@H]2O[C@](O)(C[C@@H](O)C[C@@H](O)[C@H](O)CC[C@@H](O)C[C@@H](O)CC(=O)O[C@H]1C)C[C@H](O)[C@H]2C(=O)O — MIC90 (Lodderomyces parapsilosis): 0.125 mg/L (≈ 0.135 µM)
CSc1ccc(-c2nc3ccccc3[nH]2)cc1 — MIC (Aspergillus niger; ATCC16404): 64 mg/L (≈ 266 µM)
OC(CN1CCOCC1)(Cn1cncn1)c1ccc(F)cc1F (centres unmarked) — MIC (Lodderomyces parapsilosis; broth dilution; ATCC22019; 48 h): 31.3 mg/L (≈ 96.5 µM)
C[C@@H](c1ncncc1F)[C@](O)(Cn1cncn1)c1ccc(F)cc1F — MIC90 (Lodderomyces parapsilosis): 0.016 mg/L (≈ 0.0458 µM)
CN(C)c1ccc(-c2nc3ccccc3[nH]2)cc1 — MIC (Aspergillus niger; ATCC16404): 512 mg/L (≈ 2160 µM)
CCCCCCCCCCCCCCN1CCNCC1 — MIC (Lodderomyces parapsilosis; broth dilution; ATCC22019; 48 h): 0.975 mg/L (≈ 3.45 µM)
CC(=O)N1CCN(c2ccc(OCC3COC(Cn4ccnc4)(c4ccc(Cl)cc4Cl)O3)cc2)CC1 (centres unmarked) — MIC90 (Lodderomyces parapsilosis): 0.125 mg/L (≈ 0.235 µM)
O=C(Nc1ccccc1-c1ccc(F)c(F)c1)c1nccnc1C(F)(F)F — EC50 (Alternaria porri): 0.04 mg/L (≈ 0.105 µM)
O=[N+]([O-])c1ccc(-c2nc3ccccc3[nH]2)cc1 — MIC (Aspergillus niger; ATCC16404): 512 mg/L (≈ 2140 µM)
OC(Cn1cncn1)(Cn1cncn1)c1ccc(F)cc1F — MIC90 (Lodderomyces parapsilosis; broth dilution; 24 h): 0.5 mg/L (≈ 1.63 µM)
